Data on four molecules can be found in PubChem BioAssay AID493090 (Southern Research Specialized Biocontainment Screening …, 2011).

Calls of active or inactive are those of the source.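 Rule for the calls: active = cell viability under 70% at any tested concentration, a measure not printed in our tables; inactive = the rest.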

The test system of this experiment is HEp-2 viability, luminescence cytotoxicity counter-screen. Briefly: HEp-2 cell cytotoxicity, dose response, cytotoxicity control for RSV inhibitor project, synthesized compounds, set 5 (AID 493090). A digest of the protocol:
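Test system: HEp-2 human cell line, uninfected, for cytotoxicity / Times: compound exposure of cells for 6 days at 37 °C / Measured by: CellTiter-Glo luminescence / Measure: % viability vs cell controls, CC50 from constrained four-parameter fit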
In the case of `CC(=O)c1ccccc1NC(=O)[C@@H]1CCCN1S(=O)(=O)c1cccc2cccnc12`, the CC50 is > 50 µM (inactive).
On to `Cc1ncccc1NC(=O)[C@@H]1CCCN1S(=O)(=O)c1cccc2cccnc12`, for which the CC50 was > 50 µM (inactive).
Consider `CCOC(=O)c1ccc2[nH]c3c(c2c1)CN(C)CC3`, for which the CC50 is > 50 µM (inactive).
Turning to `COCCCNC(=O)c1ccc(Cn2c(=O)c3ccccc3n(Cc3ccc(C)cc3)c2=O)cc1`, the CC50 was > 50 µM (inactive).
